# Data as given in ChEMBL document CHEMBL4715832, “Isoquinoline-based biaryls as a robust scaffold for microtubule inhibitors” (Eur J Med Chem, 2020).
# The source made the active and inactive calls. The rule behind the calls is not given here.
# Experiments:
# [1] = test system: HeLa; experiment: Induction of microtubule network depolymerization in human HeLa cells after 24 hrs by immunofluorescence staining based confocal microscopic analysis; assay type: cell-based
# Procedure, shortened: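 HeLa cells seeded on glass coverslips (50,000 cells/well), allowed to adhere 18 h, then treated 24 h. Fixed with 0.5% glutaraldehyde, quenched with 0.1% NaBH4, blocked with PBS + 10% FCS. Stained with rabbit anti-alpha-tubulin (1:400, 1 h), then Alexa Fluor 488 anti-rabbit secondary, with DAPI nuclear counterstain. Imaged by confocal microscopy, including z-stack projections.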
# [2] = test system: tubulin (Sus scrofa); experiment: Inhibition of porcine tubulin polymerization at 20 uM preincubated for 10 mins followed by GTP addition by turbidimetric method
# [3] = test system: HeLa; experiment: Antiproliferative activity against human HeLa cells assessed as reduction in cell growth after 48 hrs by resazurin dye based fluorescence assay; assay type: functional
# Procedure, shortened: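 HeLa cells grown in DMEM with 10% FCS and penicillin/streptomycin, 37 °C, 5% CO2. Seeded 5,000 cells/well, treated 24 h later with DMSO 1% final, then incubated 48 h. Resazurin reduction to resorufin measured over 3 h at 37 °C by fluorescence (ex 544/em 590 nm). Normalised to cosolvent control (100%) and cell-free wells (0%). Means of at least three independent experiments.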
# [4] = Solubility of compound in aqueous buffer; assay type: physicochemical
# [5] = test system: HeLa; experiment: Inhibition of tubulin polymerization in human HeLa cells harboring EB3-YFP plasmid assessed as disappearance of […] comet at 10 uM after 2 mins by microscopic analysis; assay type: cell-based
# Procedure, shortened: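 HeLa cells (12,000/well) transiently transfected 24 h after seeding with EB3-YFP plasmid, imaged 24 h later by spinning-disc confocal at 37 °C, 5% CO2 (514 nm, 300 ms exposure, 45 frames/min). Five reference frames taken, compound added, 2 min incubation, then 5 more frames. EB3 comets counted by maxima detection; 7 cells from three independent trials.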
# [6] = Toxicity in Balb/c mouse at 25 mg/kg, iv administered at 48 hrs interval for 3 times; assay type: organism-based; conditions: in vivo
# Procedure, shortened: (§1)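 Male and female Balb/c mice dosed 3 times at 48 h intervals with 25 mg/kg of the phosphate prodrug, by the route named, and monitored for tolerability.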
# [7] = test system: HeLa; experiment: Induction of microtubule network depolymerization in human HeLa cells assessed as appearance of defective spindles at 120 nM after 24 hrs by immunofluorescence staining based confocal microscopic analysis; assay type: cell-based
# Procedure, shortened: (§2)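 HeLa cells on glass coverslips (50,000/well), adhered 18 h, then treated 24 h (DMSO 1% final). Fixed with 0.5% glutaraldehyde, quenched with 0.1% NaBH4, blocked in PBS + 10% FCS. Stained with rabbit anti-alpha-tubulin (1:400, 1 h) and Alexa 488 goat anti-rabbit secondary, with DAPI nuclear counterstain. Imaged by confocal microscopy with z-stack projections.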
# [8] = test system: HeLa; experiment: Induction of microtubule network depolymerization in human HeLa cells assessed as appearance of defective chromosome alignment at 120 nM after 24 hrs by immunofluorescence staining based confocal microscopic analysis; assay type: cell-based; procedure, shortened: as §2
# [9] = Toxicity in iv dosed Balb/c mouse; assay type: organism-based; conditions: in vivo
# Procedure, shortened: (§3)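 Single-administration dose escalation in male and female Balb/c mice, given i.p. or i.v., to find the maximal tolerated dose of the phosphate prodrug.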
# [10] = test system: HL-60; experiment: Antiproliferative activity against human HL-60 cells assessed as reduction in cell growth after 24 hrs by MTT assay; assay type: functional, cell-based; conditions: HL-60, 24 h
# Procedure, shortened: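 HL-60 cells grown in RPMI 1640 with 10% FCS, no antibiotics, 37 °C, 5% CO2. Seeded 9,000 cells/well, treated 24 h later with DMSO cosolvent at 1% final. After 24 h, MTT 0.5 mg/mL for 2 h, absorbance read. Normalised to cosolvent control (100%) and Triton X-100-treated cells (0%). Means of at least three independent experiments.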
# [11] = test system: HeLa; experiment: Induction of microtubule network depolymerization in human HeLa cells assessed as accumulation of rounded cells at 120 nM after 24 hrs by immunofluorescence staining based confocal microscopic analysis; assay type: cell-based; procedure, shortened: as §2
# [12] = test system: HeLa; experiment: Induction of microtubule network depolymerization in human HeLa cells assessed as induction of mitotic arrest at 120 nM after 24 hrs by immunofluorescence staining based confocal microscopic analysis; assay type: cell-based; procedure, shortened: as §2
# [13] = Toxicity in Balb/c mouse at 25 mg/kg, ip administered at 48 hrs interval for 3 times; assay type: organism-based; conditions: in vivo; procedure, shortened: as §1
# [14] = Toxicity in ip dosed Balb/c mouse; assay type: organism-based; conditions: in vivo; procedure, shortened: as §3
# [15] = test system: HeLa; experiment: Cell cycle arrest in human HeLa cells assessed as accumulation at G2/M phase at 500 nM measured after 24 hrs by propidium iodide staining based flow cytometry; assay type: functional
# Procedure, shortened: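 HeLa cells seeded 50,000/well, treated 24 h; collected, stained with 2 mg/mL propidium iodide at 4 °C for 30 min, analysed by flow cytometry (30,000 cells per condition); cells assigned to sub-G1, G1, S and G2/M by DNA content (PI signal). DMSO cosolvent 1% final.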
EC50 [3],SMILES,Activity [1],Activity [3],further results
280 nM,COc1cc2c(-c3cc(OC)c(OC)c(OC)c3)nccc2cc1F,Dose-dependent effect,Dose-dependent effect,inhibition [2]: Active
180 nM,COc1ccc2ccnc(-c3cc(OC)c(OC)c(OC)c3)c2c1,Dose-dependent effect,Dose-dependent effect,–
> 20000 nM,COc1cc2ccnc(-c3cc(OC)c(OC)c(OC)c3)c2cc1OC,Dose-dependent effect,–,–
> 100000 nM,COc1ccc([C@H](O)c2nccc3c(OC)c(OC)c(OC)cc23)cc1,–,–,–
> 80000 nM,COc1ccc(C(=O)c2nccc3c(OC)c(OC)c(OC)cc23)cc1,–,–,–
> 30000 nM,COc1ccc2cc[n+](C)c(-c3cc(OC)c(OC)c(OC)c3)c2c1,inactive,–,–

SMILES,EC50 [3],Activity [1],Activity [3],further results
COc1cc2c(-c3cc(OC)c(OC)c(OC)c3)nccc2cc1OP(=O)([O-])[O-].[Na+].[Na+],170 nM,Dose-dependent effect,Dose-dependent effect,solubility [4]: > 10 mM; inhibition [5]: Active; Activity [6]: Non-Toxic; Activity [7]: Active; Activity [8]: Active; MTD [9]: 50 mg/kg; EC50 [10]: 570 nM; Activity [11]: Active; Activity [12]: Active; Activity [13]: Non-Toxic; MTD [14]: 32 mg/kg; Activity [15]: Active
